Measured values taken from ChEMBL document CHEMBL1649395, “Synthesis and antibacterial activity of novel ketolides with 11,12-sulfur contained aryl alkyl side chains” (2011).
≈ marks a conversion by molar mass, not a printed value.

What was measured:
Type in all cases: functional
Staphylococcus aureus [1] = test: Antibacterial activity against methicillin-susceptible Staphylococcus aureus ATCC 29213 by broth microdilution method
Method in brief: (§1)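 Strains were ATCC reference strains or clinical isolates from China's national antimicrobial resistance surveillance network (MOHNARIN). In vitro activity was measured by broth microdilution following NCCLS recommendations. Results are reported as minimum inhibitory concentration (MIC) in mg/L.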

Staphylococcus aureus [2] = test: Antibacterial activity against methicillin-susceptible Staphylococcus aureus ANS46 by broth microdilution method; method in brief: as §1
[3] = tested on: Staphylococcus epidermidis; test: Antibacterial activity against methicillin-susceptible Staphylococcus epidermidis 07C134 by broth microdilution method
Method in brief: (§2)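 Clinical isolates were supplied by China's Ministry of Health National Antimicrobial Resistance Investigation Net (MOHNARIN). Activity was reported as minimum inhibitory concentration (MIC), determined by broth microdilution following NCCLS recommendations.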

[4] = tested on: Staphylococcus epidermidis; test: Antibacterial activity against methicillin-susceptible Staphylococcus epidermidis 07T202 by broth microdilution method; method in brief: as §1
[5] = tested on: Staphylococcus epidermidis; test: Antibacterial activity against methicillin-resistant Staphylococcus epidermidis 07R066 by broth microdilution method; method in brief: as §2
[6] = tested on: Staphylococcus epidermidis; test: Antibacterial activity against methicillin-resistant Staphylococcus epidermidis 07A066 by broth microdilution method; method in brief: as §2
Streptococcus pyogenes [7] = test: Antibacterial activity against erythromycin-susceptible Streptococcus pyogenes 07U084 by broth microdilution method; method in brief: as §1
Streptococcus pyogenes [8] = test: Antibacterial activity against erythromycin-susceptible Streptococcus pyogenes 07U086 by broth microdilution method; method in brief: as §1
Streptococcus pneumoniae [9] = test: Antibacterial activity against erythromycin-susceptible Streptococcus pneumoniae ATCC 49619 by broth microdilution method; method in brief: as §1
Haemophilus influenzae [10] = test: Antibacterial activity against erythromycin-susceptible Haemophilus influenzae ATCC 49247 by broth microdilution method; method in brief: as §1
Haemophilus influenzae [11] = test: Antibacterial activity against erythromycin-susceptible Haemophilus influenzae 07O114 by broth microdilution method; method in brief: as §1
Haemophilus influenzae [12] = test: Antibacterial activity against erythromycin-susceptible Haemophilus influenzae 07O339 by broth microdilution method; method in brief: as §1
Haemophilus influenzae [13] = test: Antibacterial activity against erythromycin-susceptible Haemophilus influenzae 07O394 by broth microdilution method; method in brief: as §1
Streptococcus pneumoniae [14] = test: Antibacterial activity against erythromycin-susceptible Streptococcus pneumoniae 07H252 by broth microdilution method; method in brief: as §1
Streptococcus pyogenes [15] = test: Antibacterial activity against erythromycin-resistant Streptococcus pyogenes 03-233 by broth microdilution method; method in brief: as §2
Streptococcus pyogenes [16] = test: Antibacterial activity against erythromycin-resistant Streptococcus pyogenes 01-533 by broth microdilution method; method in brief: as §2
Streptococcus pneumoniae [17] = test: Antibacterial activity against erythromycin-resistant Streptococcus pneumoniae 07D201 by broth microdilution method; method in brief: as §2
Streptococcus pneumoniae [18] = test: Antibacterial activity against erythromycin-resistant Streptococcus pneumoniae 07P390 by broth microdilution method; method in brief: as §2

Compound: CC[C@H]1OC(=O)[C@H](C)C(=O)[C@H](C)[C@@H](O[C@@H]2O[C@H](C)C[C@H](N(C)C)[C@H]2O)[C@@](C)(OC)C[C@@H](C)C(=O)[C@H](C)[C@H]2N(CCCSc3nc4cc(OC)ccc4s3)C(=O)O[C@]12C
- MIC (Staphylococcus aureus [1]): 0.5 µg/mL (≈ 0.588 µM)
- MIC (Staphylococcus aureus [2]): > 16 µg/mL
- MIC [3]: 0.25 µg/mL (≈ 0.294 µM)
- MIC [4]: 16 µg/mL (≈ 18.8 µM)
- MIC [5]: 0.25 µg/mL (≈ 0.294 µM)
- MIC [6]: 0.5 µg/mL (≈ 0.588 µM)
- MIC (Streptococcus pyogenes [7]): 0.062 µg/mL (≈ 0.0729 µM)
- MIC (Streptococcus pyogenes [8]): 0.062 µg/mL (≈ 0.0729 µM)
- MIC (Streptococcus pneumoniae [9]): 0.125 µg/mL (≈ 0.147 µM)
- MIC (Haemophilus influenzae [10]): 16 µg/mL (≈ 18.8 µM)
- MIC (Haemophilus influenzae [11]): 16 µg/mL (≈ 18.8 µM)
- MIC (Haemophilus influenzae [12]): 16 µg/mL (≈ 18.8 µM)
- MIC (Haemophilus influenzae [13]): 16 µg/mL (≈ 18.8 µM)

Compound: CC[C@H]1OC(=O)[C@H](C)C(=O)[C@H](C)[C@@H](O[C@@H]2O[C@H](C)C[C@H](N(C)C)[C@H]2O)[C@@](C)(OC)C[C@@H](C)C(=O)[C@H](C)[C@H]2N(CCCSc3nc(-c4cccnc4)c[nH]3)C(=O)O[C@]12C
- MIC (Streptococcus pneumoniae [14]): 0.25 µg/mL (≈ 0.301 µM)
- MIC (Staphylococcus aureus [1]): 0.125 µg/mL (≈ 0.151 µM)
- MIC (Staphylococcus aureus [2]): > 32 µg/mL
- MIC [3]: 0.125 µg/mL (≈ 0.151 µM)
- MIC [4]: 32 µg/mL (≈ 38.6 µM)
- MIC [5]: 0.125 µg/mL (≈ 0.151 µM)
- MIC [6]: 0.125 µg/mL (≈ 0.151 µM)
- MIC (Streptococcus pyogenes [7]): 0.031 µg/mL (≈ 0.0373 µM)
- MIC (Streptococcus pyogenes [8]): 0.031 µg/mL (≈ 0.0373 µM)
- MIC (Streptococcus pyogenes [15]): 1 µg/mL (≈ 1.2 µM)
- MIC (Streptococcus pyogenes [16]): 0.125 µg/mL (≈ 0.151 µM)
- MIC (Streptococcus pneumoniae [9]): 0.062 µg/mL (≈ 0.0747 µM)
- MIC (Streptococcus pneumoniae [17]): 4 µg/mL (≈ 4.82 µM)
- MIC (Streptococcus pneumoniae [18]): 0.031 µg/mL (≈ 0.0373 µM)
- MIC (Haemophilus influenzae [10]): 2 µg/mL (≈ 2.41 µM)
- MIC (Haemophilus influenzae [11]): 2 µg/mL (≈ 2.41 µM)
- MIC (Haemophilus influenzae [12]): 2 µg/mL (≈ 2.41 µM)
- MIC (Haemophilus influenzae [13]): 2 µg/mL (≈ 2.41 µM)

Compound: CCCc1cnc(SCCCN2C(=O)O[C@]3(C)[C@@H](CC)OC(=O)[C@H](C)C(=O)[C@H](C)[C@@H](O[C@@H]4O[C@H](C)C[C@H](N(C)C)[C@H]4O)[C@@](C)(OC)C[C@@H](C)C(=O)[C@H](C)[C@@H]23)nc1
- MIC (Staphylococcus aureus [1]): 0.5 µg/mL (≈ 0.62 µM)
- MIC (Staphylococcus aureus [2]): > 16 µg/mL
- MIC [3]: 0.5 µg/mL (≈ 0.62 µM)
- MIC [4]: > 16 µg/mL
- MIC [5]: 0.5 µg/mL (≈ 0.62 µM)
- MIC [6]: 1 µg/mL (≈ 1.24 µM)
- MIC (Streptococcus pyogenes [7]): 0.125 µg/mL (≈ 0.155 µM)
- MIC (Streptococcus pyogenes [8]): 0.125 µg/mL (≈ 0.155 µM)
- MIC (Streptococcus pneumoniae [9]): 0.125 µg/mL (≈ 0.155 µM)
- MIC (Haemophilus influenzae [10]): 16 µg/mL (≈ 19.8 µM)
- MIC (Haemophilus influenzae [11]): 16 µg/mL (≈ 19.8 µM)
- MIC (Haemophilus influenzae [12]): 16 µg/mL (≈ 19.8 µM)
- MIC (Haemophilus influenzae [13]): 16 µg/mL (≈ 19.8 µM)

Compound: CC[C@H]1OC(=O)[C@H](C)C(=O)[C@H](C)[C@@H](O[C@@H]2O[C@H](C)C[C@H](N(C)C)[C@H]2O)[C@](C)(OC)C[C@@H](C)C(=O)[C@H](C)[C@H]2N(CCCCn3cnc(-c4cccnc4)c3)C(=O)O[C@]12C [TELITHROMYCIN]
- MIC (Streptococcus pneumoniae [14]): 0.062 µg/mL (≈ 0.0764 µM)
- MIC (Staphylococcus aureus [1]): 0.125 µg/mL (≈ 0.154 µM)
- MIC (Staphylococcus aureus [2]): > 16 µg/mL
- MIC [3]: 0.125 µg/mL (≈ 0.154 µM)
- MIC [4]: > 16 µg/mL
- MIC [5]: 0.125 µg/mL (≈ 0.154 µM)
- MIC [6]: 0.125 µg/mL (≈ 0.154 µM)
- MIC (Streptococcus pyogenes [7]): 0.062 µg/mL (≈ 0.0764 µM)
- MIC (Streptococcus pyogenes [8]): 0.062 µg/mL (≈ 0.0764 µM)
- MIC (Streptococcus pyogenes [15]): 2 µg/mL (≈ 2.46 µM)
- MIC (Streptococcus pyogenes [16]): 0.25 µg/mL (≈ 0.308 µM)
- MIC (Streptococcus pneumoniae [9]): 0.031 µg/mL (≈ 0.0382 µM)
- MIC (Streptococcus pneumoniae [17]): 1 µg/mL (≈ 1.23 µM)
- MIC (Streptococcus pneumoniae [18]): 0.031 µg/mL (≈ 0.0382 µM)
- MIC (Haemophilus influenzae [10]): 4 µg/mL (≈ 4.93 µM)
- MIC (Haemophilus influenzae [11]): 4 µg/mL (≈ 4.93 µM)
- MIC (Haemophilus influenzae [12]): 4 µg/mL (≈ 4.93 µM)
- MIC (Haemophilus influenzae [13]): 4 µg/mL (≈ 4.93 µM)

Compound: CC[C@H]1OC(=O)[C@H](C)[C@@H](O[C@H]2C[C@@](C)(OC)[C@@H](O)[C@H](C)O2)[C@H](C)[C@@H](O[C@@H]2O[C@H](C)C[C@H](N(C)C)[C@H]2O)[C@](C)(OC)C[C@@H](C)C(=O)[C@H](C)[C@@H](O)[C@]1(C)O [CLARITHROMYCIN]
- MIC (Streptococcus pneumoniae [14]): 0.062 µg/mL (≈ 0.0829 µM)
- MIC (Staphylococcus aureus [1]): 0.25 µg/mL (≈ 0.334 µM)
- MIC (Staphylococcus aureus [2]): > 32 µg/mL
- MIC [3]: 0.25 µg/mL (≈ 0.334 µM)
- MIC [4]: > 32 µg/mL
- MIC [5]: 0.125 µg/mL (≈ 0.167 µM)
- MIC [6]: 8 µg/mL (≈ 10.7 µM)
- MIC (Streptococcus pyogenes [7]): 0.031 µg/mL (≈ 0.0414 µM)
- MIC (Streptococcus pyogenes [8]): 0.031 µg/mL (≈ 0.0414 µM)
- MIC (Streptococcus pyogenes [15]): > 32 µg/mL
- MIC (Streptococcus pyogenes [16]): 2 µg/mL (≈ 2.67 µM)
- MIC (Streptococcus pneumoniae [9]): 0.031 µg/mL (≈ 0.0414 µM)
- MIC (Streptococcus pneumoniae [17]): > 32 µg/mL
- MIC (Streptococcus pneumoniae [18]): 2 µg/mL (≈ 2.67 µM)
- MIC (Haemophilus influenzae [10]): 4 µg/mL (≈ 5.35 µM)
- MIC (Haemophilus influenzae [11]): 4 µg/mL (≈ 5.35 µM)
- MIC (Haemophilus influenzae [12]): 8 µg/mL (≈ 10.7 µM)
- MIC (Haemophilus influenzae [13]): 8 µg/mL (≈ 10.7 µM)

Compound: CC[C@H]1OC(=O)[C@H](C)C(=O)[C@H](C)[C@@H](O[C@@H]2O[C@H](C)C[C@H](N(C)C)[C@H]2O)[C@@](C)(OC)C[C@@H](C)C(=O)[C@H](C)[C@H]2N(CCCSc3nnc(C)s3)C(=O)O[C@]12C
- MIC (Streptococcus pneumoniae [14]): ≤ 0.016 µg/mL
- MIC (Staphylococcus aureus [1]): 0.25 µg/mL (≈ 0.318 µM)
- MIC (Staphylococcus aureus [2]): > 32 µg/mL
- MIC [3]: 0.125 µg/mL (≈ 0.159 µM)
- MIC [4]: > 32 µg/mL
- MIC [5]: 2 µg/mL (≈ 2.55 µM)
- MIC [6]: 0.125 µg/mL (≈ 0.159 µM)
- MIC (Streptococcus pyogenes [7]): ≤ 0.016 µg/mL
- MIC (Streptococcus pyogenes [8]): 0.031 µg/mL (≈ 0.0395 µM)
- MIC (Streptococcus pyogenes [15]): > 32 µg/mL
- MIC (Streptococcus pyogenes [16]): 1 µg/mL (≈ 1.27 µM)
- MIC (Streptococcus pneumoniae [9]): ≤ 0.016 µg/mL
- MIC (Streptococcus pneumoniae [17]): 16 µg/mL (≈ 20.4 µM)
- MIC (Streptococcus pneumoniae [18]): 0.125 µg/mL (≈ 0.159 µM)
- MIC (Haemophilus influenzae [10]): 2 µg/mL (≈ 2.55 µM)
- MIC (Haemophilus influenzae [11]): 2 µg/mL (≈ 2.55 µM)
- MIC (Haemophilus influenzae [12]): 2 µg/mL (≈ 2.55 µM)
- MIC (Haemophilus influenzae [13]): 2 µg/mL (≈ 2.55 µM)

Compound: CC[C@H]1OC(=O)[C@H](C)C(=O)[C@H](C)[C@@H](O[C@@H]2O[C@H](C)C[C@H](N(C)C)[C@H]2O)[C@@](C)(OC)C[C@@H](C)C(=O)/C(C)=C/[C@]1(C)OC(=O)NCCCSc1ncnc2[nH]ncc12
- MIC (Streptococcus pneumoniae [14]): 8 µg/mL (≈ 9.94 µM)
- MIC (Staphylococcus aureus [1]): 0.5 µg/mL (≈ 0.621 µM)
- MIC (Staphylococcus aureus [2]): > 16 µg/mL
- MIC [3]: 0.5 µg/mL (≈ 0.621 µM)
- MIC [4]: > 16 µg/mL
- MIC [5]: 0.5 µg/mL (≈ 0.621 µM)
- MIC [6]: 0.5 µg/mL (≈ 0.621 µM)
- MIC (Streptococcus pyogenes [7]): 0.25 µg/mL (≈ 0.311 µM)
- MIC (Streptococcus pyogenes [8]): 0.25 µg/mL (≈ 0.311 µM)
- MIC (Streptococcus pyogenes [15]): > 16 µg/mL
- MIC (Streptococcus pyogenes [16]): 8 µg/mL (≈ 9.94 µM)
- MIC (Streptococcus pneumoniae [9]): 0.5 µg/mL (≈ 0.621 µM)
- MIC (Streptococcus pneumoniae [17]): > 16 µg/mL
- MIC (Streptococcus pneumoniae [18]): 16 µg/mL (≈ 19.9 µM)
- MIC (Haemophilus influenzae [10]): > 16 µg/mL
- MIC (Haemophilus influenzae [11]): > 16 µg/mL
- MIC (Haemophilus influenzae [12]): > 16 µg/mL
- MIC (Haemophilus influenzae [13]): > 16 µg/mL
